Measurements from ChEMBL document CHEMBL4359823, “Switching on the activity of 1,5-diaryl-pyrrole derivatives against drug-resistant ESKAPE bacteria: Structure-activity relationships and mode of action studies” (Eur J Med Chem, 2019).
In brackets after ≈: the same amount, converted by molar mass.

Assays:
Assay type in all cases: functional
[1] = system: Pseudomonas aeruginosa; experiment: Antibacterial activity against Pseudomonas aeruginosa NCTC13437 measured after overnight incubation by microbroth dilution method
Method in brief: (§1)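 Microbroth dilution MIC. Compound DMSO stocks were diluted in water as a 2-fold series. Overnight TSB cultures were back-diluted to OD 0.01 and mixed 1:1 with compound. Plates were incubated overnight at 37 °C. MIC was the lowest concentration without visible growth (<0.1 OD600), run in duplicate.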

[2] = system: Enterococcus faecalis; experiment: Antibacterial activity against vancomycin resistant Enterococcus faecalis NCTC12201 measured after overnight incubation by microbroth dilution method
Method in brief: (§2)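 Microbroth dilution: DMSO stocks diluted in water, 2-fold series. Overnight TSB cultures back-diluted to OD 0.01 and mixed 1:1 with compound. Incubated overnight at 37 °C; MIC taken as lowest concentration without visible growth (<0.1 OD600). Run in duplicate; matching DMSO levels checked for effect on growth.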

[3] = system: Pseudomonas aeruginosa; experiment: Antibacterial activity against Pseudomonas aeruginosa PAO1 measured after overnight incubation by microbroth dilution method; method in brief: as §1
[4] = system: Staphylococcus aureus; experiment: Antibacterial activity against methicillin resistant Staphylococcus aureus NCTC13616 measured after overnight incubation by microbroth dilution method; method in brief: as §2
[5] = system: Staphylococcus aureus; experiment: Antibacterial activity against methicillin sensitive Staphylococcus aureus NCTC 6571 measured after overnight incubation by microbroth dilution method; method in brief: as §2
[6] = system: Acinetobacter baumannii; experiment: Antibacterial activity against Acinetobacter baumannii ATCC 17978 measured after overnight incubation by microbroth dilution method; method in brief: as §1
[7] = system: Staphylococcus aureus; experiment: Antibacterial activity against methicillin resistant Staphylococcus aureus NCTC13277 measured after overnight incubation by microbroth dilution method; method in brief: as §2
[8] = system: Enterococcus faecalis; experiment: Antibacterial activity against vancomycin sensitive Enterococcus faecalis NCTC775 measured after overnight incubation by microbroth dilution method; method in brief: as §2
[9] = system: Klebsiella pneumoniae; experiment: Antibacterial activity against Klebsiella pneumoniae NCTC13368 measured after overnight incubation by microbroth dilution method; method in brief: as §1
[10] = system: Klebsiella pneumoniae; experiment: Antibacterial activity against Klebsiella pneumoniae M6 measured after overnight incubation by microbroth dilution method; method in brief: as §1
[11] = system: Enterococcus faecalis; experiment: Antibacterial activity against vancomycin resistant Enterococcus faecalis NCTC12204 measured after overnight incubation by microbroth dilution method; method in brief: as §2
[12] = system: Escherichia coli; experiment: Antibacterial activity against Escherichia coli NCTC12923 measured after overnight incubation by microbroth dilution method; method in brief: as §1
[13] = system: Acinetobacter baumannii; experiment: Antibacterial activity against Acinetobacter baumannii AYE measured after overnight incubation by microbroth dilution method; method in brief: as §1

| SMILES | MIC [1] | MIC [2] | MIC [3] | MIC [4] | MIC [5] | MIC [6] | MIC [7] | MIC [8] | MIC [9] | MIC [10] | MIC [11] | MIC [12] | MIC [13] |
| --- | --- | --- | --- | --- | --- | --- | --- | --- | --- | --- | --- | --- | --- |
| Cc1c(CNC2CCCCC2)cc(-c2ccc(Cl)cc2)n1-c1ccc(F)cc1 | > 128 µg/mL | 4 µg/mL (≈ 10.1 µM) | > 128 µg/mL | 8 µg/mL (≈ 20.2 µM) | 8 µg/mL (≈ 20.2 µM) | 64 µg/mL (≈ 161 µM) | 8 µg/mL (≈ 20.2 µM) | 4 µg/mL (≈ 10.1 µM) | > 128 µg/mL | > 128 µg/mL | 4 µg/mL (≈ 10.1 µM) | > 128 µg/mL | 128 µg/mL (≈ 322 µM) |
| Cc1c(CNC2CCC(N)CC2)cc(-c2ccc(Cl)cc2)n1-c1ccc(Cl)cc1 (configuration not stated) | 32 µg/mL (≈ 74.7 µM) | 8 µg/mL (≈ 18.7 µM) | 32 µg/mL (≈ 74.7 µM) | 8 µg/mL (≈ 18.7 µM) | 8 µg/mL (≈ 18.7 µM) | 16 µg/mL (≈ 37.3 µM) | 8 µg/mL (≈ 18.7 µM) | 8 µg/mL (≈ 18.7 µM) | 32 µg/mL (≈ 74.7 µM) | 16 µg/mL (≈ 37.3 µM) | 4 µg/mL (≈ 9.34 µM) | 8 µg/mL (≈ 18.7 µM) | 32 µg/mL (≈ 74.7 µM) |
| Cc1c(CNC2CCC(NC(=N)N)CC2)cc(-c2ccc(Cl)cc2)n1-c1ccc([N+](=O)[O-])cc1 (configuration not stated) | > 128 µg/mL | 64 µg/mL (≈ 133 µM) | > 128 µg/mL | 8 µg/mL (≈ 16.6 µM) | 4 µg/mL (≈ 8.32 µM) | 64 µg/mL (≈ 133 µM) | 8 µg/mL (≈ 16.6 µM) | 32 µg/mL (≈ 66.5 µM) | > 128 µg/mL | > 128 µg/mL | 16 µg/mL (≈ 33.3 µM) | 64 µg/mL (≈ 133 µM) | > 128 µg/mL |
| Cc1c(CNC2CCCCC2)cc(-c2ccc(Cl)cc2)n1-c1ccc(Cl)cc1Cl | > 128 µg/mL | 4 µg/mL (≈ 8.93 µM) | > 128 µg/mL | 4 µg/mL (≈ 8.93 µM) | 4 µg/mL (≈ 8.93 µM) | 128 µg/mL (≈ 286 µM) | 4 µg/mL (≈ 8.93 µM) | 4 µg/mL (≈ 8.93 µM) | > 128 µg/mL | > 128 µg/mL | 2 µg/mL (≈ 4.47 µM) | > 128 µg/mL | > 128 µg/mL |
| Cc1c(CNC2CCCCCC2)cc(-c2ccc(Cl)cc2)n1-c1ccc(F)cc1 | > 128 µg/mL | 4 µg/mL (≈ 9.73 µM) | > 128 µg/mL | 8 µg/mL (≈ 19.5 µM) | 4 µg/mL (≈ 9.73 µM) | > 128 µg/mL | 4 µg/mL (≈ 9.73 µM) | 4 µg/mL (≈ 9.73 µM) | > 128 µg/mL | > 128 µg/mL | 2 µg/mL (≈ 4.87 µM) | 128 µg/mL (≈ 311 µM) | 128 µg/mL (≈ 311 µM) |
| Cc1c(CNC(C)C)cc(-c2ccc(Cl)cc2)n1-c1ccc(Cl)cc1 | > 128 µg/mL | 8 µg/mL (≈ 21.4 µM) | > 128 µg/mL | 8 µg/mL (≈ 21.4 µM) | 8 µg/mL (≈ 21.4 µM) | 32 µg/mL (≈ 85.7 µM) | 8 to 16 µg/mL (≈ 21.4 to 42.9 µM) | 8 µg/mL (≈ 21.4 µM) | > 128 µg/mL | > 128 µg/mL | 4 µg/mL (≈ 10.7 µM) | 32 to 128 µg/mL (≈ 85.7 to 343 µM) | 64 µg/mL (≈ 171 µM) |
| Cc1c(CNCCCCCCCCNC(=N)N)cc(-c2ccc(Cl)cc2)n1-c1ccc(Cl)cc1 | 64 µg/mL (≈ 128 µM) | 8 µg/mL (≈ 16 µM) | 128 µg/mL (≈ 256 µM) | 4 µg/mL (≈ 7.99 µM) | 4 µg/mL (≈ 7.99 µM) | 8 µg/mL (≈ 16 µM) | 4 µg/mL (≈ 7.99 µM) | 8 µg/mL (≈ 16 µM) | 32 µg/mL (≈ 63.9 µM) | 16 µg/mL (≈ 32 µM) | 4 µg/mL (≈ 7.99 µM) | 8 µg/mL (≈ 16 µM) | 32 µg/mL (≈ 63.9 µM) |
| Cc1ccc(C)c(-n2c(-c3ccc(Cl)cc3)cc(CNC3CCCCC3)c2C)c1 | > 128 µg/mL | 4 µg/mL (≈ 9.83 µM) | > 128 µg/mL | 4 µg/mL (≈ 9.83 µM) | 4 µg/mL (≈ 9.83 µM) | 64 µg/mL (≈ 157 µM) | 8 µg/mL (≈ 19.7 µM) | 4 µg/mL (≈ 9.83 µM) | > 128 µg/mL | > 128 µg/mL | 2 µg/mL (≈ 4.91 µM) | > 128 µg/mL | > 128 µg/mL |
| Cc1c(CNC2C3CC4CC(C3)CC2C4)cc(-c2ccc(Cl)cc2)n1-c1ccc(Cl)cc1 (configuration not stated) | > 128 µg/mL | 2 µg/mL (≈ 4.3 µM) | > 128 µg/mL | 4 µg/mL (≈ 8.59 µM) | 4 µg/mL (≈ 8.59 µM) | > 128 µg/mL | 4 µg/mL (≈ 8.59 µM) | 4 µg/mL (≈ 8.59 µM) | > 128 µg/mL | > 128 µg/mL | 2 µg/mL (≈ 4.3 µM) | > 128 µg/mL | > 128 µg/mL |
| Cc1c(CNC(C)c2ccccc2)cc(-c2ccc(Cl)cc2)n1-c1ccc(Cl)cc1 (configuration not stated) | > 128 µg/mL | 2 to 4 µg/mL (≈ 4.59 to 9.19 µM) | > 128 µg/mL | 4 µg/mL (≈ 9.19 µM) | 4 µg/mL (≈ 9.19 µM) | > 128 µg/mL | 4 µg/mL (≈ 9.19 µM) | 2 to 4 µg/mL (≈ 4.59 to 9.19 µM) | > 128 µg/mL | > 128 µg/mL | 2 µg/mL (≈ 4.59 µM) | 16 to 128 µg/mL (≈ 36.7 to 294 µM) | > 128 µg/mL |
| Cc1cc(CNC2CCCCC2)c(C)n1-c1ccc(Cl)cc1 | > 64 µg/mL | 32 µg/mL (≈ 101 µM) | > 64 µg/mL | 64 µg/mL (≈ 202 µM) | 64 µg/mL (≈ 202 µM) | > 64 µg/mL | 64 µg/mL (≈ 202 µM) | 32 µg/mL (≈ 101 µM) | > 64 µg/mL | > 64 µg/mL | 16 µg/mL (≈ 50.5 µM) | – | > 64 µg/mL |
